Data published in ChEMBL document CHEMBL5058577, “EUbOPEN Chemogenomics Library 2 (Multiplex)” (2022).

Test system: U2OS
Test: Multiplex assay against U2OS
Assay type: toxicity, cell-based
Settings: human
Method in brief: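 With compound added, live cells were imaged on a CQ1 microscope at 37°C and 5% CO2; staining with Hoechst33342, BioTracker Green Microtubule Cytoskeleton Dye, MitoTracker Red and Annexin V Alexa Fluor 680 had been done at seeding. The CellPathfinder machine-learning gating scheme split cells into Hoechst high-intensity objects or normal cells, normal cells into healthy, pyknosed or fragmented nuclei, and pyknosed cells into mitotic or apoptotic. The tubulin, mitochondrial-mass and membrane-permeability phenotypes are per cents of healthy-nucleus cells.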

[1] = 12 h, 1 µM, compound concentration 1 uM, replicate 1
[2] = 12 h, 1 µM, compound concentration 1 uM, replicate 2
[3] = 12 h, 10 µM, compound concentration 10 uM, replicate 1
[4] = 12 h, 10 µM, compound concentration 10 uM, replicate 2
[5] = 24 h, 1 µM, compound concentration 1 uM, replicate 1
[6] = 24 h, 1 µM, compound concentration 1 uM, replicate 2
[7] = 24 h, 10 µM, compound concentration 10 uM, replicate 1
[8] = 24 h, 10 µM, compound concentration 10 uM, replicate 2
[9] = 48 h, 1 µM, compound concentration 1 uM, replicate 1
[10] = 48 h, 1 µM, compound concentration 1 uM, replicate 2
[11] = 48 h, 10 µM, compound concentration 10 uM, replicate 1
[12] = 48 h, 10 µM, compound concentration 10 uM, replicate 2

**Q.** With `C[C@H](N)COC(=O)[C@@H](CCCCN)NC(=O)Cc1c(-c2ccc3ccccc3c2)[nH]c2c1ccc1ccccc12` as the molecule, how does the “Population Apoptotic (%)” value [1] read?
**A.** 73%

**Q.** What about the “Population Fragmented Nuclei (%)” value [1] of the same molecule?
**A.** 26%

**Q.** And the “Population Healthy Nuclei (%)” value [1]?
**A.** 66%

**Q.** And the “Population Hoechst High Intensity Objects (%)” value [1]?
**A.** 3%

**Q.** What about the “Population Membrane Permeable-Phenotype (%)” value [1] of the same molecule?
**A.** 6%

**Q.** And the “Population Mitochondria Different-Phenotype (%)” value [1]?
**A.** 3%

**Q.** And the “Population Mitotic Cells (%)” value [1]?
**A.** 26%

**Q.** What about the “Population Normal (%)” value [1] of the same molecule?
**A.** 96%

**Q.** What about the “Population Pyknosed Nuclei (%)” value [1] of the same molecule?
**A.** 6%

**Q.** And the “Population Tubulin-Different-Phenotype (%)” value [1]?
**A.** 3%

**Q.** What about the “Total Cell Count” value [1] of the same molecule?
**A.** 244

**Q.** What about the “Population Apoptotic (%)” value [2] of the same molecule?
**A.** 75%

**Q.** What about the “Population Fragmented Nuclei (%)” value [2] of the same molecule?
**A.** 14%

**Q.** And the “Population Healthy Nuclei (%)” value [2]?
**A.** 78%

**Q.** And the “Population Hoechst High Intensity Objects (%)” value [2]?
**A.** 0%

**Q.** What about the “Population Membrane Permeable-Phenotype (%)” value [2] of the same molecule?
**A.** 4%

**Q.** What about the “Population Mitochondria Different-Phenotype (%)” value [2] of the same molecule?
**A.** 2%

**Q.** What about the “Population Mitotic Cells (%)” value [2] of the same molecule?
**A.** 25%

**Q.** What about the “Population Normal (%)” value [2] of the same molecule?
**A.** 99%

**Q.** What about the “Population Tubulin-Different-Phenotype (%)” value [2] of the same molecule?
**A.** 4%

**Q.** And the “Total Cell Count” value [2]?
**A.** 128

**Q.** And the “Population Apoptotic (%)” value [3]?
**A.** 78%

**Q.** What about the “Population Fragmented Nuclei (%)” value [3] of the same molecule?
**A.** 23%

**Q.** And the “Population Healthy Nuclei (%)” value [3]?
**A.** 69%

**Q.** And the “Population Hoechst High Intensity Objects (%)” value [3]?
**A.** 2%

**Q.** What about the “Population Membrane Permeable-Phenotype (%)” value [3] of the same molecule?
**A.** 5%

**Q.** And the “Population Mitochondria Different-Phenotype (%)” value [3]?
**A.** 1%

**Q.** What about the “Population Mitotic Cells (%)” value [3] of the same molecule?
**A.** 21%

**Q.** What about the “Population Normal (%)” value [3] of the same molecule?
**A.** 97%

**Q.** What about the “Population Pyknosed Nuclei (%)” value [3] of the same molecule?
**A.** 7%

**Q.** And the “Population Tubulin-Different-Phenotype (%)” value [3]?
**A.** 3%

**Q.** What about the “Total Cell Count” value [3] of the same molecule?
**A.** 279

**Q.** What about the “Population Apoptotic (%)” value [4] of the same molecule?
**A.** 50%

**Q.** What about the “Population Fragmented Nuclei (%)” value [4] of the same molecule?
**A.** 24%

**Q.** And the “Population Healthy Nuclei (%)” value [4]?
**A.** 73%

**Q.** And the “Population Hoechst High Intensity Objects (%)” value [4]?
**A.** 0%

**Q.** And the “Population Membrane Permeable-Phenotype (%)” value [4]?
**A.** 17%

**Q.** What about the “Population Mitochondria Different-Phenotype (%)” value [4] of the same molecule?
**A.** 3%

**Q.** And the “Population Mitotic Cells (%)” value [4]?
**A.** 50%

**Q.** And the “Population Normal (%)” value [4]?
**A.** 100%

**Q.** What about the “Population Pyknosed Nuclei (%)” value [4] of the same molecule?
**A.** 1%

**Q.** And the “Population Tubulin-Different-Phenotype (%)” value [4]?
**A.** 5%

**Q.** And the “Total Cell Count” value [4]?
**A.** 106

**Q.** What about the “Population Apoptotic (%)” value [5] of the same molecule?
**A.** 83%

**Q.** And the “Population Fragmented Nuclei (%)” value [5]?
**A.** 22%

**Q.** And the “Population Healthy Nuclei (%)” value [5]?
**A.** 68%

**Q.** What about the “Population Hoechst High Intensity Objects (%)” value [5] of the same molecule?
**A.** 2%

**Q.** What about the “Population Membrane Permeable-Phenotype (%)” value [5] of the same molecule?
**A.** 3%

**Q.** What about the “Population Mitochondria Different-Phenotype (%)” value [5] of the same molecule?
**A.** 1%

**Q.** And the “Population Mitotic Cells (%)” value [5]?
**A.** 16%

**Q.** And the “Population Normal (%)” value [5]?
**A.** 97%

**Q.** What about the “Population Pyknosed Nuclei (%)” value [5] of the same molecule?
**A.** 8%

**Q.** What about the “Population Tubulin-Different-Phenotype (%)” value [5] of the same molecule?
**A.** 2%

**Q.** What about the “Total Cell Count” value [5] of the same molecule?
**A.** 292

**Q.** What about the “Population Apoptotic (%)” value [6] of the same molecule?
**A.** 90%

**Q.** What about the “Population Fragmented Nuclei (%)” value [6] of the same molecule?
**A.** 16%

**Q.** And the “Population Healthy Nuclei (%)” value [6]?
**A.** 77%

**Q.** What about the “Population Hoechst High Intensity Objects (%)” value [6] of the same molecule?
**A.** 1%

**Q.** And the “Population Membrane Permeable-Phenotype (%)” value [6]?
**A.** 6%

**Q.** And the “Population Mitotic Cells (%)” value [6]?
**A.** 10%

**Q.** And the “Population Normal (%)” value [6]?
**A.** 98%

**Q.** What about the “Population Pyknosed Nuclei (%)” value [6] of the same molecule?
**A.** 5%

**Q.** And the “Population Tubulin-Different-Phenotype (%)” value [6]?
**A.** 3%

**Q.** What about the “Total Cell Count” value [6] of the same molecule?
**A.** 170

**Q.** What about the “Population Apoptotic (%)” value [7] of the same molecule?
**A.** 81%

**Q.** What about the “Population Fragmented Nuclei (%)” value [7] of the same molecule?
**A.** 19%

**Q.** And the “Population Healthy Nuclei (%)” value [7]?
**A.** 73%

**Q.** What about the “Population Hoechst High Intensity Objects (%)” value [7] of the same molecule?
**A.** 2%

**Q.** And the “Population Membrane Permeable-Phenotype (%)” value [7]?
**A.** 5%

**Q.** And the “Population Mitochondria Different-Phenotype (%)” value [7]?
**A.** 1%

**Q.** And the “Population Mitotic Cells (%)” value [7]?
**A.** 18%

**Q.** And the “Population Normal (%)” value [7]?
**A.** 97%

**Q.** And the “Population Pyknosed Nuclei (%)” value [7]?
**A.** 6%

**Q.** What about the “Population Tubulin-Different-Phenotype (%)” value [7] of the same molecule?
**A.** 2%

**Q.** And the “Total Cell Count” value [7]?
**A.** 337

**Q.** What about the “Population Apoptotic (%)” value [8] of the same molecule?
**A.** 100%

**Q.** What about the “Population Fragmented Nuclei (%)” value [8] of the same molecule?
**A.** 17%

**Q.** And the “Population Healthy Nuclei (%)” value [8]?
**A.** 79%

**Q.** What about the “Population Membrane Permeable-Phenotype (%)” value [8] of the same molecule?
**A.** 11%

**Q.** And the “Population Mitochondria Different-Phenotype (%)” value [8]?
**A.** 3%

**Q.** What about the “Population Mitotic Cells (%)” value [8] of the same molecule?
**A.** 0%

**Q.** What about the “Population Pyknosed Nuclei (%)” value [8] of the same molecule?
**A.** 2%

**Q.** And the “Population Tubulin-Different-Phenotype (%)” value [8]?
**A.** 6%

**Q.** And the “Total Cell Count” value [8]?
**A.** 142

**Q.** And the “Population Apoptotic (%)” value [9]?
**A.** 79%

**Q.** And the “Population Fragmented Nuclei (%)” value [9]?
**A.** 16%

**Q.** And the “Population Healthy Nuclei (%)” value [9]?
**A.** 78%

**Q.** And the “Population Hoechst High Intensity Objects (%)” value [9]?
**A.** 1%

**Q.** What about the “Population Membrane Permeable-Phenotype (%)” value [9] of the same molecule?
**A.** 2%

**Q.** What about the “Population Mitochondria Different-Phenotype (%)” value [9] of the same molecule?
**A.** 2%

**Q.** What about the “Population Mitotic Cells (%)” value [9] of the same molecule?
**A.** 20%

**Q.** What about the “Population Normal (%)” value [9] of the same molecule?
**A.** 98%

**Q.** What about the “Population Pyknosed Nuclei (%)” value [9] of the same molecule?
**A.** 5%

**Q.** And the “Population Tubulin-Different-Phenotype (%)” value [9]?
**A.** 2%

**Q.** And the “Total Cell Count” value [9]?
**A.** 440

**Q.** And the “Population Apoptotic (%)” value [10]?
**A.** 73%

**Q.** And the “Population Fragmented Nuclei (%)” value [10]?
**A.** 17%

**Q.** And the “Population Healthy Nuclei (%)” value [10]?
**A.** 73%

**Q.** And the “Population Hoechst High Intensity Objects (%)” value [10]?
**A.** 2%

**Q.** What about the “Population Membrane Permeable-Phenotype (%)” value [10] of the same molecule?
**A.** 3%

**Q.** And the “Population Mitochondria Different-Phenotype (%)” value [10]?
**A.** 4%

**Q.** What about the “Population Mitotic Cells (%)” value [10] of the same molecule?
**A.** 26%

**Q.** And the “Population Normal (%)” value [10]?
**A.** 97%

**Q.** And the “Population Pyknosed Nuclei (%)” value [10]?
**A.** 8%

**Q.** What about the “Population Tubulin-Different-Phenotype (%)” value [10] of the same molecule?
**A.** 1%

**Q.** What about the “Total Cell Count” value [10] of the same molecule?
**A.** 231

**Q.** And the “Population Apoptotic (%)” value [11]?
**A.** 90%

**Q.** And the “Population Fragmented Nuclei (%)” value [11]?
**A.** 14%

**Q.** And the “Population Healthy Nuclei (%)” value [11]?
**A.** 74%

**Q.** What about the “Population Hoechst High Intensity Objects (%)” value [11] of the same molecule?
**A.** 4%

**Q.** What about the “Population Membrane Permeable-Phenotype (%)” value [11] of the same molecule?
**A.** 6%

**Q.** What about the “Population Mitochondria Different-Phenotype (%)” value [11] of the same molecule?
**A.** 1%

**Q.** What about the “Population Mitotic Cells (%)” value [11] of the same molecule?
**A.** 9%

**Q.** What about the “Population Normal (%)” value [11] of the same molecule?
**A.** 95%

**Q.** What about the “Population Pyknosed Nuclei (%)” value [11] of the same molecule?
**A.** 10%

**Q.** What about the “Population Tubulin-Different-Phenotype (%)” value [11] of the same molecule?
**A.** 2%

**Q.** And the “Total Cell Count” value [11]?
**A.** 505

**Q.** And the “Population Fragmented Nuclei (%)” value [12]?
**A.** 16%

**Q.** And the “Population Healthy Nuclei (%)” value [12]?
**A.** 77%

**Q.** What about the “Population Membrane Permeable-Phenotype (%)” value [12] of the same molecule?
**A.** 16%

**Q.** And the “Population Mitochondria Different-Phenotype (%)” value [12]?
**A.** 2%

**Q.** What about the “Population Mitotic Cells (%)” value [12] of the same molecule?
**A.** 10%

**Q.** What about the “Population Pyknosed Nuclei (%)” value [12] of the same molecule?
**A.** 5%

**Q.** And the “Population Tubulin-Different-Phenotype (%)” value [12]?
**A.** 6%

**Q.** What about the “Total Cell Count” value [12] of the same molecule?
**A.** 184
